ChEMBL document CHEMBL4477166, “18β-Glycyrrhetinic Acid Derivatives Possessing a Trihydroxylated A Ring Are Potent Gram-Positive Antibacterial Agents” (2016)
Values after ≈ are worked out from the molar mass of the structure shown. Active and inactive are the calls of the source. No cut-off for these calls is given here.

Columns and labels:
Escherichia coli = assay: Antibacterial activity against Escherichia coli at 100 uM measured after 5 to 6 hrs by microdilution assay; type: functional, organism-based
Pseudomonas aeruginosa [1] = assay: Antibacterial activity against multi-drug resistant Pseudomonas aeruginosa at 100 uM measured after 5 to 6 hrs by microdilution assay; type: functional, organism-based
In short: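 Log-phase cells seeded at 1 × 10⁵ CFU/mL. Single-dose screen at 100 μM, with DMSO cosolvent at most 1% v/v. Growth measured turbidimetrically at 620 nm, before and after incubation with vigorous shaking.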

Staphylococcus aureus [2] = assay: Antibacterial activity against methicillin-resistant Staphylococcus aureus by microdilution assay; type: functional
In short: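 Log-phase cells seeded at 1 × 10⁵ CFU/mL. Twofold serial dilutions made in broth with DMSO cosolvent, at most 1% v/v. Turbidity read at 620 nm before and after incubation with vigorous shaking. MIC is the lowest concentration with no apparent growth versus the medium-plus-vehicle control. Run in triplicate.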

Pseudomonas aeruginosa [3] = assay: Antibacterial activity against Pseudomonas aeruginosa at 100 uM measured after 5 to 6 hrs by microdilution assay; type: functional, organism-based
Staphylococcus aureus [4] = assay: Antibacterial activity against Staphylococcus aureus ATCC 25923 by microdilution assay; type: functional
In short: (§1)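 Turbidimetric broth microdilution. Log-phase cells were washed and resuspended in broth (LB at 37 °C for B. subtilis and S. aureus; oat bran broth at 28 °C for S. scabies) and seeded at 1 × 10⁵ CFU/mL. Twofold serial dilutions were made with DMSO ≤1% (v/v). A620 was read, then plates were incubated with vigorous shaking. MIC was the lowest concentration with no apparent growth versus vehicle-only medium without cells. Run in triplicate.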

Bacillus subtilis = assay: Antibacterial activity against Bacillus subtilis ATCC 6051 by microdilution assay; type: functional; in short: as §1
Streptomyces scabiei = assay: Antibacterial activity against Streptomyces scabiei CGMCC4.7610246 by microdilution assay; type: functional; in short: as §1

Row | SMILES | Activity (Escherichia coli) | Activity (Pseudomonas aeruginosa [1]) | MIC (Staphylococcus aureus [2]) [µg/mL] | Activity (Pseudomonas aeruginosa [3]) | MIC (Staphylococcus aureus [4]) [µg/mL] | MIC (Bacillus subtilis) [µg/mL] | MIC (Streptomyces scabiei) [µg/mL]
1 | CCOC(=O)[C@@]1(C)CC[C@]2(C)CC[C@]3(C)C(=CC(=O)[C@@H]4[C@@]5(C)[C@@H](O)[C@H](O)[C@H](O)C(C)(C)[C@@H]5CC[C@]43C)[C@@H]2C1 | inactive | inactive | 4 (≈ 7.54 µM) | inactive | 4.2 (≈ 7.91 µM) | 16.9 (≈ 31.8 µM) | 2.1 (≈ 3.96 µM)
2 | CC1(C)[C@@H](O)[C@@H](O)[C@H](O)[C@]2(C)[C@H]3CC=C4[C@@H]5C[C@@](C)(C(=O)OCc6ccccc6Cl)CC[C@]5(C)CC[C@@]4(C)[C@]3(C)CC[C@@H]12 | inactive | inactive | > 50 | inactive | > 50 | > 50 | > 50
3 | CC(C)OC(=O)[C@@]1(C)CC[C@]2(C)CC[C@]3(C)C(=CC[C@@H]4[C@@]5(C)[C@@H](O)[C@H](O)[C@H](O)C(C)(C)[C@@H]5CC[C@]43C)[C@@H]2C1 | inactive | inactive | 2 (≈ 3.77 µM) | inactive | 8.4 (≈ 15.8 µM) | > 33.9 | 4.2 (≈ 7.91 µM)
4 | CC(C)OC(=O)[C@@]1(C)CC[C@]2(C)CC[C@]3(C)C(=CC(=O)[C@@H]4[C@@]5(C)[C@@H](O)[C@H](O)[C@H](O)C(C)(C)[C@@H]5CC[C@]43C)[C@@H]2C1 | inactive | inactive | 8 (≈ 14.7 µM) | inactive | > 34.8 | > 34.8 | > 34.8
5 | CC1(C)[C@@H](O)[C@@H](O)[C@H](O)[C@]2(C)[C@H]3C(=O)C=C4[C@@H]5C[C@@](C)(C(=O)OCc6ccccc6[N+](=O)[O-])CC[C@]5(C)CC[C@@]4(C)[C@]3(C)CC[C@@H]12 | inactive | inactive | > 50 | inactive | > 50 | > 50 | > 50
6 | CC1(C)C(=O)[C@@H]2O[C@@H]2[C@]2(C)[C@H]3C(=O)C=C4[C@@H]5C[C@@](C)(C(=O)OCc6ccccc6)CC[C@]5(C)CC[C@@]4(C)[C@]3(C)CC[C@@H]12 | inactive | inactive | > 50 | inactive | > 50 | > 50 | > 50
7 | CC1(C)[C@@H](O)[C@@H]2O[C@@H]2[C@]2(C)[C@H]3C(=O)C=C4[C@@H]5C[C@@](C)(C(=O)OCc6ccccc6)CC[C@]5(C)CC[C@@]4(C)[C@]3(C)CC[C@@H]12 | inactive | inactive | > 50 | inactive | > 50 | > 50 | > 50
8 | CC1(C)[C@@H](O)[C@@H]2O[C@@H]2[C@]2(C)[C@H]3CC=C4[C@@H]5C[C@@](C)(C(=O)OCc6ccccc6)CC[C@]5(C)CC[C@@]4(C)[C@]3(C)CC[C@@H]12 | inactive | inactive | > 50 | inactive | > 50 | > 50 | > 50
9 | CC1(C)[C@@H](O)[C@@H](O)[C@H](O)[C@]2(C)[C@H]3C(=O)C=C4[C@@H]5C[C@@](C)(C(=O)OCc6ccc([N+](=O)[O-])cc6)CC[C@]5(C)CC[C@@]4(C)[C@]3(C)CC[C@@H]12 | inactive | inactive | > 50 | inactive | > 50 | > 50 | > 50
10 | CCCOC(=O)[C@@]1(C)CC[C@]2(C)CC[C@]3(C)C(=CC(=O)[C@@H]4[C@@]5(C)[C@@H](O)[C@H](O)[C@H](O)C(C)(C)[C@@H]5CC[C@]43C)[C@@H]2C1 | inactive | inactive | 2 (≈ 3.67 µM) | inactive | 4.3 (≈ 7.89 µM) | > 34.8 | 4.3 (≈ 7.89 µM)
11 | CC1(C)[C@@H](O)[C@@H](O)[C@H](O)[C@]2(C)[C@H]3CC=C4[C@@H]5C[C@@](C)(C(=O)OCc6ccccc6[N+](=O)[O-])CC[C@]5(C)CC[C@@]4(C)[C@]3(C)CC[C@@H]12 | inactive | inactive | > 50 | inactive | > 50 | > 50 | > 50
12 | CC1(C)[C@H](O)[C@@H](O)[C@H](O)[C@]2(C)[C@H]3C(=O)C=C4[C@@H]5C[C@@](C)(C(=O)O)CC[C@]5(C)CC[C@@]4(C)[C@]3(C)CC[C@@H]12 | inactive | inactive | > 50 | inactive | > 50 | > 50 | > 50
13 | CCCOC(=O)[C@@]1(C)CC[C@]2(C)CC[C@]3(C)C(=CC[C@@H]4[C@@]5(C)[C@@H](O)[C@H](O)[C@H](O)C(C)(C)[C@@H]5CC[C@]43C)[C@@H]2C1 | inactive | inactive | 8 (≈ 15.1 µM) | inactive | 8.4 (≈ 15.8 µM) | > 33.9 | > 33.9
14 | CCCCCOC(=O)[C@@]1(C)CC[C@]2(C)CC[C@]3(C)C(=CC[C@@H]4[C@@]5(C)[C@@H](O)[C@H](O)[C@H](O)C(C)(C)[C@@H]5CC[C@]43C)[C@@H]2C1 | inactive | inactive | > 50 | inactive | > 50 | > 50 | > 50
15 | CC1(C)[C@H](O)[C@@H]2O[C@@H]2[C@]2(C)[C@H]3CC=C4[C@@H]5C[C@@](C)(C(=O)OCc6ccccc6)CC[C@]5(C)CC[C@@]4(C)[C@]3(C)CC[C@@H]12 | inactive | inactive | > 50 | inactive | > 50 | > 50 | > 50
16 | CC1(C)[C@@H](O)[C@@H](O)[C@H](O)[C@]2(C)[C@H]3CC=C4[C@@H]5C[C@@](C)(C(=O)OCc6ccc([N+](=O)[O-])cc6)CC[C@]5(C)CC[C@@]4(C)[C@]3(C)CC[C@@H]12 | inactive | inactive | > 50 | inactive | > 50 | > 50 | > 50
17 | CCCCCOC(=O)[C@@]1(C)CC[C@]2(C)CC[C@]3(C)C(=CC(=O)[C@@H]4[C@@]5(C)[C@@H](O)[C@H](O)[C@H](O)C(C)(C)[C@@H]5CC[C@]43C)[C@@H]2C1 | inactive | inactive | > 50 | inactive | > 50 | > 50 | > 50
18 | CC1(C)[C@H](O)[C@@H]2O[C@@H]2[C@]2(C)[C@H]3C(=O)C=C4[C@@H]5C[C@@](C)(C(=O)OCc6ccccc6)CC[C@]5(C)CC[C@@]4(C)[C@]3(C)CC[C@@H]12 | inactive | inactive | > 32 | inactive | > 36.7 | > 36.7 | 36.7 (≈ 63.8 µM)
19 | CC1(C)[C@@H](O)[C@@H](O)[C@H](O)[C@]2(C)[C@H]3CC=C4[C@@H]5C[C@@](C)(C(=O)OCc6ccc(Cl)cc6)CC[C@]5(C)CC[C@@]4(C)[C@]3(C)CC[C@@H]12 | inactive | inactive | > 50 | inactive | > 50 | > 50 | > 50
20 | CCCCOC(=O)[C@@]1(C)CC[C@]2(C)CC[C@]3(C)C(=CC[C@@H]4[C@@]5(C)[C@@H](O)[C@H](O)[C@H](O)C(C)(C)[C@@H]5CC[C@]43C)[C@@H]2C1 | inactive | inactive | > 32 | inactive | > 34.8 | > 34.8 | 4.3 (≈ 7.89 µM)
21 | COC(=O)[C@@]1(C)CC[C@]2(C)CC[C@]3(C)C(=CC(=O)[C@@H]4[C@@]5(C)[C@@H](O)[C@H](O)[C@H](O)C(C)(C)[C@@H]5CC[C@]43C)[C@@H]2C1 | inactive | inactive | > 50 | inactive | > 50 | > 50 | > 50
22 | CCCCCCCCCCCCCCCOC(=O)[C@@]1(C)CC[C@]2(C)CC[C@]3(C)C(=CC[C@@H]4[C@@]5(C)[C@@H](O)[C@H](O)[C@H](O)C(C)(C)[C@@H]5CC[C@]43C)[C@@H]2C1 | inactive | inactive | > 50 | inactive | > 50 | > 50 | > 50
23 | CC1(C)[C@@H](O)CC[C@]2(C)[C@H]3CC=C4[C@@H]5C[C@@](C)(C(=O)OCc6ccccc6)CC[C@]5(C)CC[C@@]4(C)[C@]3(C)CC[C@@H]12 | inactive | inactive | > 50 | inactive | > 50 | > 50 | > 50
